One assay deals with Furin (Homo sapiens, UniProt P09958). The experiment in a line: Inhibitory activity against furin.
The target in a further assay is Serine protease 1 (Homo sapiens, UniProt P07477). The experiment in a line: Inhibitory activity against trypsin. Summed up:
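Trypsin was tested in the furin buffer: 100 mM HEPES pH 7.5, 0.5% Triton X-100, 1 mM CaCl2, 1 mM 2-mercaptoethanol.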

Assay [1] concerns the target Subtilisin Carlsberg (Bacillus licheniformis) (UniProt P00780). The experiment in a line: Inhibitory activity against subtilism Carlsberg; No inhibition.

The structures appear in SMILES notation.

Sequence of Furin (P09958 whole entry): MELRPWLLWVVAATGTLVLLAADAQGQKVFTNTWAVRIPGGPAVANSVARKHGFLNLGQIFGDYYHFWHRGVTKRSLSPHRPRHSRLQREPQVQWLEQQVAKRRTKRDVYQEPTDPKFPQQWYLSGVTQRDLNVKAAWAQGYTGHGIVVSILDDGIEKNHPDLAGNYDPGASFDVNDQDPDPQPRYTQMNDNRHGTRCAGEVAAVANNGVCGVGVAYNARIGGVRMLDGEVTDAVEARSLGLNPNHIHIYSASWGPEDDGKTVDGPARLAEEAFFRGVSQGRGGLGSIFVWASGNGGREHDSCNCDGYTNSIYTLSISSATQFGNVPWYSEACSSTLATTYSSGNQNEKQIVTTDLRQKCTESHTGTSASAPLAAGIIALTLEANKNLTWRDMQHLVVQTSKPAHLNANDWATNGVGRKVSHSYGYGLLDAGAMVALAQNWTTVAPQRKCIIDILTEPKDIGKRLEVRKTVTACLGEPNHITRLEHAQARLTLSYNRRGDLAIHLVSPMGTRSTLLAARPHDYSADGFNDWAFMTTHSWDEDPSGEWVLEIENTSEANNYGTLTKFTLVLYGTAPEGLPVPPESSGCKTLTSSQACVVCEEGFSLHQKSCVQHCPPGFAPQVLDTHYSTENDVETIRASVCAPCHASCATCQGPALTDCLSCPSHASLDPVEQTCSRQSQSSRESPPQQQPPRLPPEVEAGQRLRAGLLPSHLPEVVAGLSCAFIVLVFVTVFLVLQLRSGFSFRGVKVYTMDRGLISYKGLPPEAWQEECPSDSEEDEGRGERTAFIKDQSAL
Sequence of Serine protease 1 (P07477 whole entry): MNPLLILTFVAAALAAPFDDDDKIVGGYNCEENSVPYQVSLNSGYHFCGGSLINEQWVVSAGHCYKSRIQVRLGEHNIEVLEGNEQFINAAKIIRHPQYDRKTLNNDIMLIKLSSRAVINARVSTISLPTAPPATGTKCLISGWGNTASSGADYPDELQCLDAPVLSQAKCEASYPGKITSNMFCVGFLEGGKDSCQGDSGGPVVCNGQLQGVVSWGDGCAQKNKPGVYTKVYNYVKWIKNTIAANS
Sequence of Subtilisin Carlsberg (Bacillus licheniformis) (P00780 whole entry, looked up): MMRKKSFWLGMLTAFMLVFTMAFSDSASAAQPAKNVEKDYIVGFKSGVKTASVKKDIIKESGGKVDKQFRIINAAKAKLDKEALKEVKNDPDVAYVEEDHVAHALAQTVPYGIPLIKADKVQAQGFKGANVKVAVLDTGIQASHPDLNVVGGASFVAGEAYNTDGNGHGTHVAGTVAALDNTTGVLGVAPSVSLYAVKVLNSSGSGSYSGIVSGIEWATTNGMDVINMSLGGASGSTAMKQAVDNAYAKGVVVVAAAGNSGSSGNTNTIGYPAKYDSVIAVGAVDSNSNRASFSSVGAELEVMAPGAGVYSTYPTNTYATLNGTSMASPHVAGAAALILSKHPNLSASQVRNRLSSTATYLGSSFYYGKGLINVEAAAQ

In general, Ki refers to the equilibrium dissociation constant of an inhibitor or competing ligand from its target. A high value points to a looser hold on the target. Regarding `CCCCCCCCCCN[C@@H](CCCN=C(N)N)C(=O)N[C@H](C(=O)N[C@@H](CCCCN)C(=O)N[C@@H](CCCN=C(N)N)C(=O)CCC(=O)OC)C(C)C`, the affinity on Furin corresponds to a Ki of 240 nM.

With `CCCCCCCCCCN[C@@H](CCCN=C(N)N)C(=O)N[C@H](C(=O)N[C@@H](CCCCN)C(=O)N[C@@H](CCCN=C(N)N)C(=O)CN[C@@H](C)C(=O)N[C@H](C(=O)NCC(N)=O)C(C)C)C(C)C`, at Furin, the Ki came to 3.4 nM.

In turn, `COC(=O)[C@@H](CC(C)C)NC(=O)CNC(=O)[C@H](NC(=O)CCC(=O)[C@H](CCCN=C(N)N)NC(=O)[C@H](CCCCN)NC(=O)[C@@H](NC(=O)[C@H](CCCN=C(N)N)NC(C)=O)C(C)C)C(C)C` had an inhibitory constant (Ki) at Furin of 350 nM.

With `CCCCCCCCCCN[C@@H](CCCNC(=N)N)C(=O)N[C@H](C(=O)N[C@@H](CCCCN)C(=O)N[C@@H](CCCNC(=N)N)C(=O)CN[C@@H](C)C(=O)N[C@H](C(=O)NCC(=O)OC)C(C)C)C(C)C`, the affinity on Serine protease 1 corresponds to a Ki of 1.9 µM.

`CCCCCCCCCCN[C@@H](CCCN=C(N)N)C(=O)N[C@H](C(=O)N[C@@H](CCCCN)C(=O)N[C@H](CCCN=C(N)N)C(=O)CN[C@@H](C)C(=O)N[C@H](C(=O)NCC(N)=O)C(C)C)C(C)C` yielded an inhibition constant (Ki) on Furin of 26 nM.

With `CCCCCCCCCCN[C@@H](CCCN=C(N)N)C(=O)N[C@H](C(=O)N[C@@H](CCCCN)C(=O)N[C@@H](CCCN=C(N)N)C(=O)CCC(=O)N[C@@H](C(=O)NCC(=O)N[C@H](CC(C)C)C(=O)OC)C(C)C)C(C)C`, the figures for the Ki entry (in assay [1]; on Furin; on Serine protease 1) were “Not Active”, 330 nM and 20.9 µM, respectively.

Source of the values: ChEMBL document CHEMBL1128743, “Synthesis of tight binding inhibitors and their action on the proprotein-processing enzyme furin” (J Med Chem, 1995).
